DNMT1 inh: blocks human DNA methyltransferase DNMT1; DNMT1 molecular beacon, Hinp1I cleavage, fluorescence; inhibition (reported as % activation of signal), % at 10 µM; hit rate 0.83% among 360,000; AID 588458; in the data active means inhibition above about 50%
SUMO1 PPI mod: modulators of human SUMO1-mediated protein-protein interactions | P63165 | AID 602429 | SUMO1 binding to a labelled peptide, TR-FRET, 1 h | inhibition, % at 20 µM | hit rate 0.33% among 360,000; in the data active means inhibition above about 37%
Target sequence (P63165 whole entry, looked up): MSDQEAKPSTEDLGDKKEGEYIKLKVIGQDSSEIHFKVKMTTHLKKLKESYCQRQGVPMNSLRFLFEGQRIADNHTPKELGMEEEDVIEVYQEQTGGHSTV
LMPTP inh: LMPTP (human) inhibition; recombinant LMPTP-A, OMFP fluorogenic substrate, fluorescence intensity; inhibition, % at 20 µM; hit rate 0.22% among 360,000; AID 651560;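 active means compounds that cut the enzyme signal by at least half of the control window in the single-dose screen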;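 further: plate controls were DMSO wells with enzyme plus substrate for no effect and substrate without enzyme for full effect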
Target sequence (P24666 whole entry, looked up): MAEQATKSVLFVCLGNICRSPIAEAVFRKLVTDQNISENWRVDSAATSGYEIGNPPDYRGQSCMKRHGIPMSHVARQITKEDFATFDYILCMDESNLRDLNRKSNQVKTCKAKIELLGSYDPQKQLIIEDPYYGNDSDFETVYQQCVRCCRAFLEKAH
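Buffer or medium: Bis-Tris pH 6.0, DTT, detergent; Assay system: LMPTP-A enzyme; Quantity: 0.625 nM enzyme; Detection: endpoint fluorescence intensity; Times: 50 min dark incubation at room temperature; Controls: substrate-only low control, DMSO enzyme-plus-substrate high control; Doses: single 20 µM dose; Read-out: percent inhibition versus substrate-only and uninhibited controls; Reagent: 400 µM OMFP.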
Scp-1 inhibitor: blocks human Scp-1 phosphatase activity. hit rate 0.88% among 340,000. AID 493091. inhibition, % at 20 µM. Q9GZU7. Recombinant Scp1, phosphopeptide, malachite green phosphate absorbance;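 active means inhibition above about 50% at 20 µM, limit read from the data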;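 further: plate controls were DMSO wells with enzyme for no effect and wells lacking enzyme for full effect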
Target sequence (Q9GZU7 76-261 limits assumed): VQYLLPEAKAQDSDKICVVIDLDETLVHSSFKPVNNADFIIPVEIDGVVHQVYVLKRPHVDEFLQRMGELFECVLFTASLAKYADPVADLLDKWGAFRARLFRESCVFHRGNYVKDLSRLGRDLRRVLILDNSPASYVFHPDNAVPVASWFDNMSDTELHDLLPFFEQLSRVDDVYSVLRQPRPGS
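System: SCP-1 catalytic domain; Reagent: Phospho 17-mer peptide substrate; Doses: one concentration, 20 µM, with 1.0% DMSO; Incubation: 45 min room-temperature reaction, 5 min colour, 30 min stabiliser; Signal: Phosphate-binding colour reagent, absorbance read at 630 nm.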
Casp6 inh: blocks human caspase-6 cleavage activity; purified caspase-6, Z-VEID-R110 cleavage fluorescence; inhibition, % at 12.5 µM; hit rate 0.53% among 350,000; AID 686996;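 active means mean inhibition across replicates at least about 35%, with every replicate also reaching that limit, limit read from the data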;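 further: 0% = median of neutral control wells and 100% = no fluorescence left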
STEP block: inhibitors of human striatal-enriched phosphatase STEP | P54829 | hit rate 0.25% among 360,000 | inhibition, % at 20 µM | recombinant STEP, OMFP fluorogenic substrate, fluorescence;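 active means inhibition at 20 µM, scaled per plate between control wells, above about 37%, limit read from the data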;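 further: 0% = DMSO with enzyme and substrate and 100% = substrate only without enzyme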
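material = STEP tyrosine phosphatase | reagent = fluorogenic phosphatase substrate OMFP at 25 µM final | doses = single compound dose of 20 µM, 1% DMSO final | schedule = 20 min reaction, room temperature, in the dark | measured by = fluorescence, 480/540 nm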
DNMT1 interf DR: counter-screen for DNMT1 inhibitors: spectral interference, dose response. shares compounds with DNMT1 inh. molecular beacon fluorescence. IC50, µM. 200 tested, under 10 active. AID 602382; call rule not given here
DNMT1 inh conf: confirmation of human DNMT1 inhibitors; DNMT1 molecular beacon HinP1I cleavage, fluorescence; AID 602385; inhibition, % at 10 µM; hit rate 8% among 2,300; shares compounds with DNMT1 inh;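 active means average inhibition of at least 30% in the single-concentration confirmation test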
Beacon interf: shows spectral interference in the DNMT1 beacon assay; hit rate 1% among 2,300; DNMT1 molecular beacon spectral interference counterscreen, fluorescence 485/520; activation (fluorescence interference), % at 10 µM; AID 602387; shares compounds with DNMT1 inh;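 active means activation of at least 30% at 10 µM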;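 further: DNMT1 catalytic domain with a HinP1I cleavage step and a FAM/dabcyl DNA beacon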
The depositor's hits bear a star; . = not tested or not shown. Sampled rows, rich in hits. Any-hit rate of the full collection: about 1.7%.

SMILES | DNMT1 inh | SUMO1 PPI mod | LMPTP inh | Scp-1 inhibitor | Casp6 inh | STEP block | DNMT1 inh conf | Beacon interf | others
COc1cccc(-c2ccc3c(c2)[C@@H]2[C@@H](CCN2S(=O)(=O)c2ccccc2C)[C@@H](CO)N3)c1 | . | . | . | . | 0 | . | . | .
COc1ccc(/C=C\C(=O)CC(O)(c2ccccc2)C(F)(F)F)cc1 (stereo not given) | 1 | -5 | 1 | -12 | . | -2 | . | .
COc1cc2cc(Oc3ccc4ccc(=O)oc4c3)c(=O)oc2cc1OC1OC(COC(=O)CC(C)(O)CC(=O)O)C(O)C(O)C1O (stereo not given) | 9 | 11 | -2 | 28 | 26 | -3 | . | .
COc1ccc(N=C2SC(CC(=O)Nc3ccccc3)C(=O)N2CC2CCCO2)cc1 (stereo not given) | -4 | 1 | -1 | 6 | . | 0 | . | .
Cc1cc(-c2nc3c4c5c(sc4[nH]c(=O)n3n2)CCC5)c(C)o1 | 66* | 16 | 6 | 58* | . | 2 | 4 | 0
Cc1ccccc1N(C)S(=O)(=O)c1nnc(NC(=O)c2ccco2)s1 | 54* | 19 | 13 | 27 | 69* | 1 | 3 | 1
Nc1ccccc1C(=O)/C=C/c1ccc2c(c1)OCO2 | 7 | -21 | 2 | -6 | 1 | 0 | . | .
Cc1cc(C)c(C)c(S(=O)(=O)N2CCN(c3ncnc4sc(C)c(C)c34)CC2)c1C | 0 | 0 | 4 | 20 | . | 4 | . | .
COc1ccc(/C=C(\C#N)C(=O)Nc2cc(C)c(Cl)cc2OC)cc1O | 70* | 5 | 8 | -7 | -2 | 6 | 5 | -2
CC(NS(=O)(=O)c1ccc(OCC(=O)Nc2cccc([N+](=O)[O-])c2)cc1)c1ccccc1 (stereo not given) | -8 | -2 | 0 | -3 | -1 | -4 | . | .
Cc1ccc2oc(-c3ccc(C)c(NC(=S)NC(=O)c4cccs4)c3)nc2c1 | 51* | 2 | 0 | -2 | -1 | 2 | 0 | -2
COc1ccc(/C=N/NC(=O)c2nc(Cl)c(Cl)c(N)c2Cl)cc1COc1ccc(F)cc1F | 53* | 2 | 3 | 13 | . | 3 | 9 | 0
Cc1cc(-c2ccc([N+](=O)[O-])cc2)nc2ccccc12 | 0 | -18 | 2 | -4 | 8 | 2 | . | .
Cc1cccc(C)c1NC(=O)C(c1ccccc1OC(F)(F)F)N1CCC(c2ccccc2)CC1 (stereo not given) | . | -1 | 1 | . | 0 | . | . | .
COc1ccccc1NC(=O)NCC(=O)Nc1c(C)cccc1C | 1 | 4 | 0 | -6 | -2 | -2 | . | .
O=C(Cn1cc(COc2ccc(Br)cc2[N+](=O)[O-])nn1)c1ccc(O)cc1 | 51* | -11 | 1 | -2 | 13 | 0 | 8 | -3
CCNc1ccc(Br)cc(C(=O)/C=C/c2ccc3c(c2)OCO3)c1=O | 89* | 22 | 54* | 6 | . | 4 | 1 | 1
Cc1cccc(N=C2NC(=O)/C(=C/C=C/c3ccco3)S2)c1 | 85* | 14 | 6 | 15 | 9 | 0 | 14 | 1
C=CCn1c(SCc2ccc3c(c2)OCO3)nc2scc(-c3ccco3)c2c1=O | 103* | 25 | 7 | -9 | . | 3 | 4 | 3
Cc1ccc(OCC(=O)Nc2sc3c(c2C#N)CC(C)(C)NC3(C)C)cc1 | -1 | -1 | 0 | -5 | 1 | 3 | . | .
Cc1ccc(S(=O)(=O)N(Cc2ccccc2)Cc2ccco2)cc1 | -5 | -1 | 3 | -9 | . | 3 | . | .
O=C1NC(=Nc2ccc3ccccc3c2)S/C1=C/c1ccco1 | 67* | 3 | 26 | 18 | 2 | 0 | 3 | -2
COc1ccc(OC)c(-n2c(SCC(=O)Nc3cccc(S(N)(=O)=O)c3)nc3ccccc3c2=O)c1 | 67* | 3 | 1 | -4 | 2 | 13 | 2 | 2
COc1ccc(C(=O)N/N=C(\Cc2ncc[nH]2)c2ccccc2)cc1 | 8 | 1 | 0 | -5 | -1 | -9 | . | .
Oc1cccc2cc3cccc(O)c3c(O)c12 | 87* | 11 | 23 | 2 | . | 2 | 77* | -4 | DNMT1 interf DR=>99
SMILES | DNMT1 inh | SUMO1 PPI mod | LMPTP inh | Scp-1 inhibitor | Casp6 inh | STEP block | DNMT1 inh conf | Beacon interf | others
C=CCn1c(C)cc(C(=O)Cn2ncc(Cl)c(Cl)c2=O)c1C | 103* | -4 | 22 | 3 | 5 | 4 | 1 | -4
CCC(=O)N1N=C(c2c(-c3ccccc3)c3cc(Cl)ccc3[nH]c2=O)CC1c1ccco1 (stereo not given) | 52* | 2 | -1 | -4 | . | 2 | 0 | 1
Cc1ccc(/C=C/C(=O)N2CCN(S(=O)(=O)c3cccs3)CC2)o1 | 0 | 9 | 0 | -5 | 5 | -2 | . | .
COc1ccccc1CC(NC(C)=O)C(=O)NC1CCN(S(=O)(=O)c2ccc(NC(C)=O)cc2)CC1 (stereo not given) | -1 | -1 | -2 | -3 | 2 | -2 | . | .
Cc1[nH]c2ccccc2c1/C=C/c1cc[n+](C)cc1 | 8 | -85 | 6 | 34 | . | -4 | . | .
CC(C)(C)OC(=O)NCc1ccc(NC(=O)c2nc[nH]c2C(=O)NCCNC(=O)c2[nH]cnc2C(=O)Nc2ccc(CNC(=O)OC(C)(C)C)cc2)cc1 | 64* | 0 | -4 | 4 | . | -4 | 1 | -5
Cc1ccc(NC(=O)CN2C(=O)S/C(=C\c3cccn3-c3cccc(C(=O)O)c3)C2=O)c(C)c1 | 85* | 9 | 48 | 84* | . | 71* | 69* | -5 | DNMT1 interf DR=>99
COc1ccc(NC(=O)CN2C(=O)S/C(=C/c3cccn3-c3ccc(C(=O)O)cc3)C2=O)cc1 | 78* | 14 | 77* | . | 72* | 86* | 12 | -1
O=C(O)c1ccc(-n2c(-c3ccc(Br)cc3)n[nH]c2=S)cc1 | 3 | 2 | -1 | -3 | . | -1 | . | .
O=C(COC(=O)CCN1C(=O)/C(=C\C=C\c2ccccc2)SC1=S)Nc1cc(F)ccc1F | 75* | -5 | 5 | -6 | 0 | 3 | 12 | 4
CN(CC1CCCO1)S(=O)(=O)c1ccc(C(=O)Nc2nc3cc4c(cc3s2)OCO4)cc1 (stereo not given) | 64* | 8 | -1 | -14 | -1 | 1 | 3 | 6
COc1ccc(/C=C(\C#N)C(=O)NCc2ccccc2)cc1O | 1 | -26 | 0 | 2 | 4 | -2 | . | .
N/C(CSc1ccc(Cl)cc1)=N\S(=O)(=O)c1ccc(Cl)cc1 | 73* | 4 | 1 | -13 | -4 | -3 | 6 | 3
CCOC(=O)c1c(-c2ccc(C)cc2)csc1NC(=O)C1CCCO1 (stereo not given) | -1 | 1 | 4 | -7 | . | 0 | . | .
Cc1ccc(C2(c3noc(CN4CCOCC4)n3)CCCC2)cc1 | 0 | -3 | -1 | 6 | 2 | -1 | . | .

Compound activity as filed in PubChem BioAssay.
